# S100A4 inh HTS: blocks human S100A4 binding to myosin IIA peptide. inhibition, % at 10.7 µM. AID 652163. actives 0.14% (n = 360,000). S100A4/TAMRA-MyoIIA peptide fluorescence polarization;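 active = mean inhibition of at least 70% across replicates, with every replicate also reaching that level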
#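 System – human S100A4 monomer protein, biochemical binding assay · Buffer or medium – Calcium-containing HEPES buffer, pH 7.2 · Timing – 5 min between mix addition and reading · Also added – TAMRA-labelled myosin IIA heavy-chain peptide probe, 5 nM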
# Casp6 inh: blocks human caspase-6 cleavage activity | actives 0.53% (n = 350,000) | inhibition, % at 12.5 µM | P55212 | purified caspase-6, Z-VEID-R110 cleavage fluorescence;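 active = mean inhibition across replicates at least about 35%, with every replicate also reaching that limit, limit read from the data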;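 note: 0% = median of neutral control wells and 100% = no fluorescence left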
# ERAP1 HTS inh: inhibitors of human ERAP1 aminopeptidase; Q9NZ08; recombinant ERAP1, Leu-AMC fluorescence, 60 min; inhibition, % at 10.7 µM; AID 652197; actives 0.15% (n = 340,000);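 active = mean replicate inhibition of at least 30%, or all replicates individually reaching that 30% level; inactive = mean below 30% and not every replicate reaching it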;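 note: 0% = neutral control wells and 100% = L-leucinethiol positive control wells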
# Target sequence (Q9NZ08 whole entry, looked up): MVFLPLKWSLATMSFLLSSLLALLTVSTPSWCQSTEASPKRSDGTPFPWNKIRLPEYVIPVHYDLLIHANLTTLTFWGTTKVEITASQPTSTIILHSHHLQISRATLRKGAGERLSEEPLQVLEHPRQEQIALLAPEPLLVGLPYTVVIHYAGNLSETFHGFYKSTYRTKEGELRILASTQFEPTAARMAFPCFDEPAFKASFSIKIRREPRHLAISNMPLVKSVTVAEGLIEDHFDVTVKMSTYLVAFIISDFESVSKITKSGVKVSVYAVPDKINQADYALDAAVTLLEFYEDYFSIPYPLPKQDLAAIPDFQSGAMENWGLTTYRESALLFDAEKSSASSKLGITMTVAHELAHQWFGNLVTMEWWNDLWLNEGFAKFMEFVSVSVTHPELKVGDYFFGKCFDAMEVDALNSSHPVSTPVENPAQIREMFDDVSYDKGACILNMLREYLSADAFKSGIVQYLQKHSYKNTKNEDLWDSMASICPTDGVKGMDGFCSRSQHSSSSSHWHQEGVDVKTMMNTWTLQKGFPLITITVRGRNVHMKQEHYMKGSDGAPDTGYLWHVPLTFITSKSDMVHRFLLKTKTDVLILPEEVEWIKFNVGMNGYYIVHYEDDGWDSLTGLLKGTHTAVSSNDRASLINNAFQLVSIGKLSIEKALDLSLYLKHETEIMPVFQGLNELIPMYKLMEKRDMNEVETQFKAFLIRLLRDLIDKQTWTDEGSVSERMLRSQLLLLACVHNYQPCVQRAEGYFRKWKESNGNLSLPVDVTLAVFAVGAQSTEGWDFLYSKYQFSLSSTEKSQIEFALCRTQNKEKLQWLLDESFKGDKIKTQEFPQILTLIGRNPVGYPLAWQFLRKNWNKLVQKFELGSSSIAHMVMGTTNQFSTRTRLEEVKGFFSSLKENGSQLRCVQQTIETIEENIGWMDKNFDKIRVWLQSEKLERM
# rRNA inh HTS: inhibits bacterial ribosomal RNA function over humanized ribosomes; actives 1.6% (n = 350,000); E. coli WT GFP vs humanized-ribosome RFP mutants, fluorescence, 24 h; stronger effect = lower value; DMSO median 0, no signal -100; GFP signal change (wild-type ribosome), % (concentration not given with the values);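 active = significant combined selectivity score with lowered wild-type GFP, culture density cut under 30%, mutant RFP and density less affected; inactive = any of these conditions unmet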
# ARNT TACC3 PPI: disruptors of human ARNT/TACC3 interaction; AlphaScreen His-ARNT PAS-B/GST-TACC3 binding, luminescence; TACC3 fragment carries E629A point mutation; inhibition, % at 9.99 µM; actives 0.66% (n = 390,000);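 active = mean inhibition of replicates at least 50% and at least half of replicates each reaching 50%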;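 note: 0% = complete ARNT plus TACC3 wells and 100% = ARNT alone without TACC3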
# PGC1a acetyl inh: PGC1a acetylation modulation, inhibitor mode; inhibition, % at 15.6 µM; AID 651687; U2OS PGC1a acetylation, AlphaScreen anti-acetyl-lysine; with virally co-expressed GCN5 acetyltransferase; actives 0.17% (n = 350,000);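 active = every replicate shows inhibition of at least 40%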;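 note: 0% = neutral control wells and 100% = positive control wells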
# Numbers without * were called inactive; · = no result given. The list is not random: actives were taken first. Their share in the collection is about 2.4%.
SMILES,S100A4 inh HTS,Casp6 inh,ERAP1 HTS inh,rRNA inh HTS,ARNT TACC3 PPI,PGC1a acetyl inh
CN1CCN(C(=O)C[C@H]2CC[C@@H](NC(=O)Nc3ccccc3F)[C@@H](CO)O2)CC1,-4,2,1,-3,-22,8
Cc1ccc(S(=O)(=O)N(C)C[C@H]2Oc3ncc(-c4ccncc4)cc3C(=O)N([C@@H](C)CO)C[C@@H]2C)cc1,-3,-1,0,-4,-2,3
COc1ccccc1NC(=O)Nc1nn(C)c2cccc(N(C)C)c12,-22,-4,-2,-30*,5,·
CN(C)c1ccc(P(=O)(OCc2ccccc2)C(O)c2ccc(Cl)cc2)cc1 (stereo not drawn),-1,-1,-1,8,-2,-10
O=S(=O)(N[C@H]1CC[C@H](CCn2cc(-c3cccnc3)nn2)O[C@@H]1CO)c1ccc(F)cc1,-5,-1,1,1,-4,4
COc1cccc(S(=O)(=O)N2CC[C@@H]3[C@H]2c2cc(Br)ccc2N[C@@H]3CO)c1,·,·,·,-6,2,15
COc1ccc(NS(=O)(=O)c2cc(NC(=O)[C@H](C)NC(N)=O)ccc2N2CCCC2)cc1,-2,44*,-1,-6,0,-5
COc1ccc(NC(=O)CSc2ccccn2)c([N+](=O)[O-])c1,-2,5,1,-26*,·,5
CCN(CC)CCNC(=O)c1ccc(NC(=O)c2ccc(-n3cncn3)c([N+](=O)[O-])c2)cc1,2,-1,100*,-3,·,·
O=C(NC1Cc2ccccc2C1)[C@H]1[C@H](CO)[C@H]2Cn3c(ccc(C4=CCCCC4)c3=O)[C@@H]1N2,·,·,·,1,·,·
COc1ccc(COC(=O)C2=C(C)NC(=O)NC2c2ccc(O)c(OC)c2)cc1 (stereo not drawn),0,2,2,-22*,8,0
COc1ccc(-n2cccc2/C=C2/NC(=O)N(c3cccc(Cl)c3)C2=O)cc1,-2,3,-1,·,-4,·
CN(C)CCCNC(=O)C[C@@H]1CC[C@H]2[C@@H](COC[C@@H](O)CN2Cc2ccc(Cl)c(Cl)c2)O1,137*,-10,15,-8,·,2
Cc1ccc(NC(=O)C2CCN(C(=O)c3cccs3)CC2)c(C)c1,-6,-5,34*,-3,0,·
CN1OC[C@@H]2CN(C(=O)CCc3ccccc3)[C@H](c3ccc(-n4ccnc4)cc3)C[C@@H]21,-11,3,9,8,·,1
CCCC(=O)Nc1ccc2c(c1)C(=O)N(C)C[C@H](OC)[C@@H](C)CN(CC1CCCC1)[C@H](C)CO2,·,·,·,-1,·,15
O=C(O)CCCCN1C(=O)/C(=C\c2ccc(OCc3ccccc3)c(OCc3ccccc3)c2)SC1=S,12,72*,-1,6,-3,·
COC(=O)c1sc(-c2ccc(Cl)cc2)cc1N,-9,-1,·,-1,5,3
O=C(C[C@H]1C[C@H]2c3cc(NC(=O)C4CCC4)ccc3O[C@H]2[C@H](CO)O1)NCc1ccc(-c2ccccc2)cc1,-3,0,-2,-5,-4,64*
c1ccc(CSc2ccc(-c3ccccn3)nn2)cc1,2,0,-2,-17,65*,7
Brc1ccccc1C1Cc2nnccc2CN1 (stereo not drawn),2,0,2,-36*,·,·
O=C(Nc1ccccc1)N1C[C@H]2[C@@H](c3ccccc31)[C@@H](CO)N2Cc1ccccc1Cl,-3,0,3,-7,-4,2
Cc1ccc(S(=O)(=O)Oc2cccc(/C=N/n3cnnc3)c2)cc1,19,-2,1,-2,-5,·
COc1ccc(NC(=O)N[C@H]2CC[C@@H](CCn3cc(-c4ccccc4)nn3)O[C@@H]2CO)cc1,-7,-1,0,-3,-7,-2
O=C(CNC(=S)N(Cc1ccccc1F)C1CCCCC1)NCC1CCCO1 (stereo not drawn),7,-1,3,-32*,-5,9
SMILES,S100A4 inh HTS,Casp6 inh,ERAP1 HTS inh,rRNA inh HTS,ARNT TACC3 PPI,PGC1a acetyl inh
O/N=C\c1ccccc1Oc1ccc(F)cc1,-1,0,-3,-25*,-12,·
CCCC[C@]12CCCC(=O)N1CCc1c2[nH]c2ccccc12,4,3,2,·,1,-3
Cc1ccsc1/C=N/NC(=O)c1nnn(-c2nonc2N)c1C(C)C,-6,2,1,-18*,8,1
Cc1cc(C)c(-n2c(SCc3nc4ccccc4s3)n[nH]c2=O)c(C)c1,-2,-1,-5,-24*,1,·
c1ccc(-c2nc(N3CCCCCC3)c3ccccc3n2)nc1,·,·,·,·,76*,9
Cc1ccccc1C(=O)Nc1cccc(C(=O)N/N=C/c2cc(Cl)cc([N+](=O)[O-])c2O)c1,-28,14,4,-8,52*,·
O=C(NC1CCN(C(=O)N2c3ccccc3Sc3ccccc32)CC1)c1ccccc1F,-10,-2,9,-20*,5,-12
COCC#Cc1cnc2c(c1)C(=O)N([C@@H](C)CO)C[C@@H](C)[C@@H](CN(C)C(=O)Nc1ccccc1F)O2,8,-1,5,2,6,3
COc1ccccc1CNc1ncccn1,-1,-3,-2,5,-7,-4
CN(C)c1ccc(C=c2c3cc(O)ccc3n3c2cc(-c2ccccc2)[n+]3C)cc1,79*,95*,56*,20,60*,·
COc1ccc(NC(=O)c2sccc2-n2cccc2)cc1,-9,-3,-5,-31*,3,-5
O=C(C[C@H]1CC[C@H]2[C@@H](COC[C@@H](O)CN2C(=O)Nc2ccc(C(F)(F)F)cc2)O1)NCC1CCCCC1,3,2,0,-56,2,-4
CCN(CC(=O)Nc1c(F)cccc1F)C(=O)Cn1c(=O)cnc2ccccc21,7,-92,1,4,-4,2
CN1C(=O)c2cc(NC(=O)c3cccs3)ccc2OC[C@@H]2O[C@@H](CC(=O)NCC3CC3)CC[C@H]21,·,·,·,-3,2,-1
Nc1cccnc1Oc1ccc(F)cc1F,-3,46*,·,6,-6,2
O=C(/C=C/c1ccco1)c1cccnc1,8,65*,1,4,-4,·
O=S(=O)(N[C@@H]1CC[C@H](CCn2cc(Cc3ccccc3)nn2)O[C@H]1CO)c1ccccc1F,-5,1,-1,-4,0,-7
Cc1ccc2c(c1)C(=O)C(=O)N2CCOc1ccccc1,-2,·,-3,-23*,8,-5
Cc1ccc(C2=N/C(=C\c3coc4ccccc4c3=O)C(=O)O2)cc1,-13,44*,3,11,·,·
COc1ccc2c3c([nH]c2c1)[C@@H](CO)N(Cc1ccccc1OC)CC31CN(S(C)(=O)=O)C1,·,·,·,-3,·,-6
C[C@H]1CCCCO[C@H](CN(C)S(=O)(=O)c2ccc(Cl)cc2)[C@@H](C)CN([C@@H](C)CO)C(=O)c2cc(NS(=O)(=O)c3ccc(F)cc3)ccc2O1,-51,2,3,-1,-18,-2
